ChEMBL document CHEMBL2346604, “Synthesis of nordihydroguaiaretic acid derivatives and their bioactivities on S. pombe and K562 cell lines” (Eur J Med Chem, 2013)
In brackets after ≈: the same amount, converted by molar mass. Activity calls are given as the source filed them. The calls are words filed in the database; no cut-off is given here.

How the values were obtained:
K562 [1] = assay: Inhibitive ratio of growth metabolism of human K562 cells at 4 mg/L at 37 degC by TAM air microcalorimetry (reference value: 0%); assay type: functional
In short: (§1)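 K562 cells in supplemented RPMI 1640 (10% FBS) seeded at 1×10⁶ cells/mL with compound at graded concentrations. Heat flow recorded in real time in an eight-channel isothermal microcalorimeter (TAM Air). Rate constant k derived from thermogenic growth curves. Inhibition ratio I = (k0 − kc)/k0 × 100% relative to untreated cells, and IC50 is the concentration at I = 50%. Mean ± S.D., n = 3.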

[2] = test system: Schizosaccharomyces pombe; assay: Inhibitive ratio of growth metabolism of Schizosaccharomyces pombe ACCC 20047 at 20 mg/L at 32 degC by TAM air microcalorimetry (reference value: 0%); assay type: functional
In short: (§2)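 Cells seeded at 1×10⁶ cells/mL with compound at a range of concentrations. Heat output recorded continuously in a TAM Air isothermal microcalorimeter. Growth rate constant k taken from power-time curves. I = (k0 − kc)/k0 × 100%, and IC50 is the concentration giving I = 50%. n = 3.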

K562 [3] = assay: Inhibitive ratio of growth metabolism of human K562 cells at 11 mg/L at 37 degC by TAM air microcalorimetry (reference value: 0%); assay type: functional; in short: as §1
K562 [4] = assay: Inhibition of growth metabolism of human K562 cells assessed as growth rate constant at 9 mg/L at 37 degC by TAM air microcalorimetry; assay type: functional; in short: as §1
K562 [5] = assay: Inhibitive ratio of growth metabolism of human K562 cells at 6 mg/L at 37 degC by TAM air microcalorimetry (reference value: 0%); assay type: functional; in short: as §1
K562 [6] = assay: Inhibition of growth metabolism of human K562 cells assessed as growth rate constant at 7 mg/L at 37 degC by TAM air microcalorimetry; assay type: functional; in short: as §1
[7] = test system: Schizosaccharomyces pombe; assay: Inhibitive ratio of growth metabolism of Schizosaccharomyces pombe ACCC 20047 at 40 mg/L at 32 degC by TAM air microcalorimetry (reference value: 0%); assay type: functional; in short: as §2
[8] = test system: Schizosaccharomyces pombe; assay: Inhibition of growth metabolism of Schizosaccharomyces pombe ACCC 20047 assessed as growth rate constant at 400 mg/L at 32 degC by TAM air microcalorimetry; assay type: functional; in short: as §2
K562 [9] = assay: Inhibition of growth metabolism of human K562 cells assessed as growth rate constant at 4 mg/L at 37 degC by TAM air microcalorimetry; assay type: functional; in short: as §1
K562 [10] = assay: Inhibitive ratio of growth metabolism of human K562 cells at 7 mg/L at 37 degC by TAM air microcalorimetry (reference value: 0%); assay type: functional; in short: as §1
[11] = test system: Schizosaccharomyces pombe; assay: Inhibition of growth metabolism of Schizosaccharomyces pombe ACCC 20047 at 32 degC by TAM air microcalorimetry; assay type: functional, organism-based; in short: as §2
K562 [12] = assay: Inhibition of growth metabolism of human K562 cells at 37 degC by TAM air microcalorimetry; assay type: functional, cell-based; in short: as §1
[13] = test system: Schizosaccharomyces pombe; assay: Inhibition of growth metabolism of Schizosaccharomyces pombe ACCC 20047 assessed as growth rate constant at 40 mg/L at 32 degC by TAM air microcalorimetry; assay type: functional; in short: as §2
[14] = test system: Schizosaccharomyces pombe; assay: Inhibition of growth metabolism of Schizosaccharomyces pombe ACCC 20047 assessed as growth rate constant at 320 mg/L at 32 degC by TAM air microcalorimetry; assay type: functional; in short: as §2
[15] = test system: Schizosaccharomyces pombe; assay: Inhibition of growth metabolism of Schizosaccharomyces pombe ACCC 20047 assessed as growth rate constant at 20 mg/L at 32 degC by TAM air microcalorimetry; assay type: functional; in short: as §2
K562 [16] = assay: Inhibition of growth metabolism of human K562 cells assessed as growth rate constant at 6 mg/L at 37 degC by TAM air microcalorimetry; assay type: functional; in short: as §1
[17] = test system: Schizosaccharomyces pombe; assay: Inhibitive ratio of growth metabolism of Schizosaccharomyces pombe ACCC 20047 at 320 mg/L at 32 degC by TAM air microcalorimetry (reference value: 0%); assay type: functional; in short: as §2
K562 [18] = assay: Inhibitive ratio of growth metabolism of human K562 cells at 8 mg/L at 37 degC by TAM air microcalorimetry (reference value: 0%); assay type: functional; in short: as §1
[19] = test system: Schizosaccharomyces pombe; assay: Inhibitive ratio of growth metabolism of Schizosaccharomyces pombe ACCC 20047 at 400 mg/L at 32 degC by TAM air microcalorimetry (reference value: 0%); assay type: functional; in short: as §2
K562 [20] = assay: Inhibition of growth metabolism of human K562 cells assessed as growth rate constant at 8 mg/L at 37 degC by TAM air microcalorimetry; assay type: functional; in short: as §1
[21] = test system: Schizosaccharomyces pombe; assay: Inhibition of growth metabolism of Schizosaccharomyces pombe ACCC 20047 assessed as growth rate constant at 160 mg/L at 32 degC by TAM air microcalorimetry; assay type: functional; in short: as §2
[22] = test system: Schizosaccharomyces pombe; assay: Inhibitive ratio of growth metabolism of Schizosaccharomyces pombe ACCC 20047 at 160 mg/L at 32 degC by TAM air microcalorimetry (reference value: 0%); assay type: functional; in short: as §2
[23] = test system: Schizosaccharomyces pombe; assay: Inhibitive ratio of growth metabolism of Schizosaccharomyces pombe ACCC 20047 at 80 mg/L at 32 degC by TAM air microcalorimetry (reference value: 0%); assay type: functional; in short: as §2
[24] = test system: Schizosaccharomyces pombe; assay: Inhibition of growth metabolism of Schizosaccharomyces pombe ACCC 20047 assessed as growth rate constant at 240 mg/L at 32 degC by TAM air microcalorimetry; assay type: functional; in short: as §2
K562 [25] = assay: Inhibitive ratio of growth metabolism of human K562 cells at 9 mg/L at 37 degC by TAM air microcalorimetry (reference value: 0%); assay type: functional; in short: as §1
[26] = test system: Schizosaccharomyces pombe; assay: Inhibitive ratio of growth metabolism of Schizosaccharomyces pombe ACCC 20047 at 240 mg/L at 32 degC by TAM air microcalorimetry (reference value: 0%); assay type: functional; in short: as §2
[27] = test system: Schizosaccharomyces pombe; assay: Inhibition of growth metabolism of Schizosaccharomyces pombe ACCC 20047 assessed as growth rate constant at 80 mg/L at 32 degC by TAM air microcalorimetry; assay type: functional; in short: as §2
K562 [28] = assay: Inhibition of growth metabolism of human K562 cells assessed as growth rate constant at 11 mg/L at 37 degC by TAM air microcalorimetry; assay type: functional; in short: as §1
[29] = test system: Schizosaccharomyces pombe; assay: Inhibition of growth metabolism of Schizosaccharomyces pombe ACCC 20047 assessed as growth rate constant at 380 mg/L at 32 degC by TAM air microcalorimetry; assay type: functional; in short: as §2
K562 [30] = assay: Inhibitive ratio of growth metabolism of human K562 cells at 2 mg/L at 37 degC by TAM air microcalorimetry (reference value: 0%); assay type: functional; in short: as §1
K562 [31] = assay: Inhibitive ratio of growth metabolism of human K562 cells at 5 mg/L at 37 degC by TAM air microcalorimetry (reference value: 0%); assay type: functional; in short: as §1
K562 [32] = assay: Induction of apoptosis in human K562 cells assessed as mitochondrial transmembrane potential at 4 mg/L after 18 hrs by Rh123 staining based fluorescence spectrophotometer analysis (reference value: 788.8 +/-1.0%); assay type: functional
K562 [33] = assay: Induction of apoptosis in human K562 cells assessed as mitochondrial transmembrane potential at 6 mg/L after 24 hrs by Rh123 staining based fluorescence spectrophotometer analysis (reference value: 277.9 +/-1.4%)
K562 [34] = assay: Induction of apoptosis in human K562 cells assessed as mitochondrial transmembrane potential at 4 mg/L after 24 hrs by Rh123 staining based fluorescence spectrophotometer analysis (reference value: 277.9 +/-1.4%); assay type: functional
K562 [35] = assay: Induction of late apoptosis in human K562 cells assessed as cell membrane structural changes, smaller nuclear size, chromatin assembly under nuclear envelope, clear nuclear membrane structure, lipid droplets in cytoplasm, protruded cell surface with red nucleus at 4 to 6 mg/L after 12 to 24 hrs by propidium iodide staining based fluorescence microscopy; assay type: functional
In short: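 K562 groups at 0, 4.0 and 6.0 mg/L were held 12, 18 or 24 h at 37 °C in 5% CO2. Cells (1 mL) were collected, washed three times in PBS, stained with propidium iodide for 5 min in the dark and washed. Morphology of membrane, nucleus, chromatin and cytoplasm was scored against untreated controls.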

K562 [36] = assay: Inhibition of growth metabolism of human K562 cells assessed as growth rate constant at 3 mg/L at 37 degC by TAM air microcalorimetry; assay type: functional; in short: as §1
K562 [37] = assay: Induction of apoptosis in human K562 cells assessed as mitochondrial transmembrane potential at 6 mg/L after 18 hrs by Rh123 staining based fluorescence spectrophotometer analysis (reference value: 788.8 +/-1.0%); assay type: functional
K562 [38] = assay: Inhibition of growth metabolism of human K562 cells assessed as growth rate constant at 5 mg/L at 37 degC by TAM air microcalorimetry; assay type: functional; in short: as §1
K562 [39] = assay: Induction of apoptosis in human K562 cells assessed as mitochondrial transmembrane potential at 6 mg/L after 12 hrs by Rh123 staining based fluorescence spectrophotometer analysis (reference value: 668.2 +/-0.8%); assay type: functional
K562 [40] = assay: Inhibition of growth metabolism of human K562 cells assessed as growth rate constant at 2 mg/L at 37 degC by TAM air microcalorimetry; assay type: functional; in short: as §1
K562 [41] = assay: Inhibitive ratio of growth metabolism of human K562 cells at 3 mg/L at 37 degC by TAM air microcalorimetry (reference value: 0%); assay type: functional; in short: as §1
K562 [42] = assay: Induction of apoptosis in human K562 cells assessed as mitochondrial transmembrane potential at 4 mg/L after 12 hrs by Rh123 staining based fluorescence spectrophotometer analysis (reference value: 668.2 +/-0.8%); assay type: functional
[43] = test system: Schizosaccharomyces pombe; assay: Inhibitive ratio of growth metabolism of Schizosaccharomyces pombe ACCC 20047 at 380 mg/L at 32 degC by TAM air microcalorimetry (reference value: 0%); assay type: functional; in short: as §2

Structure (SMILES)	inhibition at 4 µg/mL (K562 [1])	inhibition at 20 µg/mL [2]	inhibition at 6 µg/mL (K562 [5])	inhibition at 40 µg/mL [7]	Activity (K562 [9])	IC50 [11]	IC50 (K562 [12])	Activity [13]	Activity [14]	Activity [15]	Activity (K562 [16])	inhibition at 320 µg/mL [17]	inhibition at 8 µg/mL (K562 [18])	Activity (K562 [20])	Activity [21]	inhibition at 160 µg/mL [22]	inhibition at 80 µg/mL [23]	Activity [24]	inhibition at 240 µg/mL [26]	Activity [27]	also measured
COc1ccc(C(=O)C(C)C(C)C(=O)c2ccc(OC)c(OC)c2)cc1OC (stereo not drawn)	-13.9%	-7.88%	-0.78%	-4.05%	4.4893 ×10⁻⁴ /min	290 µg/mL (≈ 750 µM)	8.57 µg/mL (≈ 22.2 µM)	0.00462 min⁻¹	0.00163 min⁻¹	0.00479 min⁻¹	3.9703 ×10⁻⁴ /min	63.3%	42%	2.2866 ×10⁻⁴ /min	0.00421 min⁻¹	5.18%	-3.6%	0.00341 min⁻¹	23.2%	0.0046 min⁻¹	inhibition at 11 µg/mL (K562 [3]): 57.3%; Activity (K562 [4]): 1.7435 ×10⁻⁴ /min; Activity (K562 [6]): 3.6261 ×10⁻⁴ /min; Activity [8]: 0.00075 min⁻¹; inhibition at 7 µg/mL (K562 [10]): 7.96%; inhibition at 400 µg/mL [19]: 83%; inhibition at 9 µg/mL (K562 [25]): 55.8%; Activity (K562 [28]): 1.681 ×10⁻⁴ /min
COc1ccc(C[C@@H](C)[C@@H](C)Cc2ccc(OC)c(OC)c2)cc1OC [TERAMEPROCOL]	5.06%	9.48%	52.9%	8.13%	3.9762 ×10⁻⁴ /min	330 µg/mL (≈ 921 µM)	5.87 µg/mL (≈ 16.4 µM)	0.00407 min⁻¹	0.00245 min⁻¹	0.00401 min⁻¹	1.9712 ×10⁻⁴ /min	44.7%	79.6%	8.5275 ×10⁻⁵ /min	0.00392 min⁻¹	11.5%	4.06%	0.00322 min⁻¹	27.3%	0.00425 min⁻¹	Activity [29]: 0.00143 min⁻¹; inhibition at 2 µg/mL (K562 [30]): -12.8%; inhibition at 5 µg/mL (K562 [31]): 33.2%; Activity (K562 [32]): 615.3%; Activity (K562 [33]): 170.7%; Activity (K562 [34]): 168%; Activity (K562 [35]): Active; Activity (K562 [36]): 4.4342 ×10⁻⁴ /min; Activity (K562 [37]): 331.5%; Activity (K562 [38]): 2.7992 ×10⁻⁴ /min; Activity (K562 [39]): 477.8%; Activity (K562 [40]): 4.7239 ×10⁻⁴ /min; inhibition at 3 µg/mL (K562 [41]): -5.88%; Activity (K562 [42]): 597.2%; inhibition at 380 µg/mL [43]: 67.7%
